Consider 2 compounds from ChEMBL document CHEMBL3272012, “5-(Tetradecyloxy)-2-furancarboxylic acid and related hypolipidemic fatty acid-like alkyloxyarylcarboxylic acids” (J Med Chem, 1977).

In series [1] the test system is Rattus norvegicus. The series can be described thus: Hypolipidemic activity in Wistar rat assessed as reduction in plasma cholesterol level at 154 umol/kg/day administered through diet for 10 days. The conditions noted are these: 240 h. In kind it is functional. In a few lines: (§1)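 Young male Wistar rats, 170-190 g at start, in groups of six, given compound mixed into Purina Lab Chow ad libitum for 4 or 10 days as stated. Daily dose was calculated from food consumption and body weight. Plasma was taken by cardiac puncture at the end and cholesterol measured by automated procedure. Results are % reduction versus a concurrent untreated control group, with Student's t test.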

In series [2] the test system is Rattus norvegicus. The series can be described thus: Hypolipidemic activity in Wistar rat assessed as reduction in plasma cholesterol level at 314 umol/kg/day administered through diet for 10 days. In kind it is functional. The following applies: 240 h. Summed up: as §1
The subject of series [3] is Rattus norvegicus. The series can be described thus: Hypolipidemic activity in Wistar rat assessed as reduction in plasma cholesterol level at 410 umol/kg/day administered through diet for 4 days. The format is functional. The conditions noted are these: 96 h. In a few lines: as §1
The test system of series [4] is Rattus norvegicus. Description: Hypolipidemic activity in Wistar rat assessed as reduction in plasma cholesterol level at 583 umol/kg/day administered through diet for 10 days. In kind it is functional. The following applies: 240 h. Summed up: (§2)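 Young male Wistar rats (initial weight 170-190 g), groups of six, fed compound mixed into Purina Lab Chow ad libitum for 4 or 10 days; daily dose calculated from food consumption and body weight. Bled by cardiac puncture; plasma cholesterol and triglycerides by automated procedures; percent reduction versus simultaneous untreated controls, Student's t test.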

Series [5] deals with Rattus norvegicus. Description: Hypolipidemic activity in Wistar rat assessed as reduction in plasma triglyceride level at 154 umol/kg/day administered through diet for 10 days. The format is functional. The conditions noted are these: 240 h. Summed up: (§3)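 Young male Wistar rats, 170-190 g initial weight, six per group, fed drug mixed thoroughly into Purina Lab Chow ad libitum for the stated days; daily dose calculated from food consumption and body weight. Bled by cardiac puncture at end; plasma cholesterol and triglycerides by automated procedures, expressed as percent reduction versus simultaneous untreated controls; Student's t test.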

Series [6] deals with Rattus norvegicus. The series can be described thus: Hypolipidemic activity in Wistar rat assessed as reduction in plasma triglyceride level at 314 umol/kg/day administered through diet for 10 days. The conditions noted are these: 240 h. The format is functional. Summed up: as §3
Series [7] relates to Rattus norvegicus. The series can be described thus: Hypolipidemic activity in Wistar rat assessed as reduction in plasma triglyceride level at 410 umol/kg/day administered through diet for 4 days. The format is functional. The conditions noted are these: 96 h.
In series [8] the test system is Rattus norvegicus. The series can be described thus: Hypolipidemic activity in Wistar rat assessed as reduction in plasma triglyceride level at 583 umol/kg/day administered through diet for 10 days. In kind it is functional. The conditions noted are these: 240 h.
Series [9] deals with Rattus norvegicus. The series can be described thus: Increase in cholesterol level in Wistar rat liver at 154 umol/kg/day administered through diet for 10 days. The format is ADME, organism-based. The following applies: in vivo, po, 240 h.
In series [10] the test system is Rattus norvegicus. The series can be described thus: Increase in cholesterol level in Wistar rat liver at 314 umol/kg/day administered through diet for 10 days. In kind it is ADME, organism-based. The conditions noted are these: in vivo, po, 240 h.
The subject of series [11] is Rattus norvegicus. Description: Increase in cholesterol level in Wistar rat liver at 410 umol/kg/day administered through diet for 4 days. The format is ADME, organism-based. The conditions noted are these: in vivo, po, 96 h.
Series [12] deals with Rattus norvegicus. The series can be described thus: Increase in cholesterol level in Wistar rat liver at 583 umol/kg/day administered through diet for 10 days. The format is ADME, organism-based. The following applies: in vivo, po, 240 h.
For series [13], the system named is Rattus norvegicus. Description: Inhibition of cholesterol biosynthesis in Ad Lib fed Wistar rat liver assessed as sodium [1-14C]acetate incorporation at 154 mg/kg/day administered through diet for 7 days measured 1 hr after labeled acetate challenge by liquid scintillation spectrometry (reference value: 12.7 +/- 2.6 x 10^-3 dpm). The format is functional.
Series [14] deals with Rattus norvegicus. Description: Inhibition of cholesterol biosynthesis in meal fed Wistar rat liver assessed as sodium [1-14C]acetate incorporation at 95 mg/kg/day administered through diet for 7 days measured 1 hr after labeled acetate challenge by liquid scintillation spectrometry (reference value: 41.3 +/- 3.2 x 10^-3 dpm). The format is functional.
Series [15] has as its system Rattus norvegicus. The series can be described thus: Increase in liver weight in Wistar rat at 154 umol/kg/day administered through diet for 10 days. The following applies: in vivo, po, 240 h. The format is ADME, organism-based.
Series [16] concerns Rattus norvegicus. The series can be described thus: Increase in liver weight in Wistar rat at 314 umol/kg/day administered through diet for 10 days. The following applies: in vivo, po, 240 h. The format is ADME, organism-based.
Series [17] has as its system Rattus norvegicus. Description: Increase in liver weight in Wistar rat at 410 umol/kg/day administered through diet for 4 days. The conditions noted are these: in vivo, po, 96 h. In kind it is ADME, organism-based.
The test system of series [18] is Rattus norvegicus. The series can be described thus: Increase in liver weight in Wistar rat at 583 umol/kg/day administered through diet for 10 days. The following applies: in vivo, po, 240 h. The format is ADME, organism-based.
Series [19] relates to Rattus norvegicus. Description: Inhibition of fatty acid biosynthesis in Ad Lib fed Wistar rat liver assessed as sodium [1-14C]acetate incorporation at 154 mg/kg/day administered through diet for 7 days measured 1 hr after labeled acetate challenge by liquid scintillation spectrometry (reference value: 27.2 +/- 4.8 x 10^-3 dpm). In kind it is functional.
The test system of series [20] is Rattus norvegicus. Description: Inhibition of fatty acid biosynthesis in meal fed Wistar rat liver assessed as sodium [1-14C]acetate incorporation at 95 mg/kg/day administered through diet for 7 days measured 1 hr after labeled acetate challenge by liquid scintillation spectrometry (reference value: 182 +/- 22 x 10^-3 dpm). In kind it is functional.
Series [21] concerns Rattus norvegicus. Description: Inhibition of cholesterol synthesis in Wistar rat liver assessed as drug incorporation into triglycerides administered for 2 weeks by gas chromatography. The format is functional, organism-based.
Series [22] has as its system Rattus norvegicus. Description: Inhibition of cholesterol synthesis in Wistar rat liver assessed as drug incorporation into cholesterol ester administered for 2 weeks by gas chromatography. In kind it is functional, organism-based.
Series [23] has as its system Rattus norvegicus. Description: Inhibition of fatty acid synthesis in Wistar rat liver assessed as drug incorporation into phospholipid administered for 2 weeks by gas chromatography. In kind it is functional, organism-based.
Series [24] deals with Rhesus monkey. The series can be described thus: Hypolipidemic activity in rhesus monkey assessed as reduction in plasma cholesterol level at 92 umol/kg/day administered for 28 days. In kind it is functional. The following applies: Macaca mulatta, 672 h.
Series [25] concerns Rhesus monkey. Description: Hypolipidemic activity in rhesus monkey assessed as reduction in plasma cholesterol level at 308 umol/kg/day administered for 28 days. In kind it is functional. The conditions noted are these: Macaca mulatta, 672 h.
Series [26] deals with Rattus norvegicus. Description: Hypolipidemic activity in Wistar rat assessed as reduction in plasma triglyceride level at 1693 umol/kg/day administered through diet for 10 days. In kind it is functional. The conditions noted are these: 240 h. Summed up:
as §3

Series [27] deals with Rattus norvegicus. The series can be described thus: Hypolipidemic activity in Wistar rat assessed as reduction in plasma triglyceride level at 766 umol/kg/day administered through diet for 10 days. In kind it is functional. The conditions noted are these: 240 h.
For series [28], the system named is Rattus norvegicus. The series can be described thus: Hypolipidemic activity in Wistar rat assessed as reduction in plasma triglyceride level at 304 umol/kg/day administered through diet for 10 days. The format is functional. The following applies: 240 h. In a few lines: as §3
The subject of series [29] is Rattus norvegicus. Description: Hypolipidemic activity in Wistar rat assessed as reduction in plasma triglyceride level at 119 umol/kg/day administered through diet for 10 days. The following applies: 240 h. The format is functional. Summed up:
as §3

In series [30] the test system is Rattus norvegicus. Description: Hypolipidemic activity in Wistar rat assessed as reduction in plasma cholesterol level at 1693 umol/kg/day administered through diet for 10 days. In kind it is functional. The conditions noted are these: 240 h. Summed up: as §1
For series [31], the system named is Rattus norvegicus. Description: Hypolipidemic activity in Wistar rat assessed as reduction in plasma cholesterol level at 766 umol/kg/day administered through diet for 10 days. In kind it is functional. The conditions noted are these: 240 h. In a few lines:
as §2

Series [32] has as its system Rattus norvegicus. Description: Hypolipidemic activity in Wistar rat assessed as reduction in plasma cholesterol level at 304 umol/kg/day administered through diet for 10 days. The following applies: 240 h. In kind it is functional. In a few lines:
as §1

The subject of series [33] is Rattus norvegicus. The series can be described thus: Hypolipidemic activity in Wistar rat assessed as reduction in plasma cholesterol level at 119 umol/kg/day administered through diet for 10 days. In kind it is functional. The conditions noted are these: 240 h. Summed up:
as §1

Series [34] has as its system Rattus norvegicus. Description: Increase in liver weight in Wistar rat at 1693 umol/kg/day administered through diet for 10 days. The format is ADME, organism-based. The conditions noted are these: in vivo, po, 240 h.
Series [35] relates to Rattus norvegicus. The series can be described thus: Increase in liver weight in Wistar rat at 766 umol/kg/day administered through diet for 10 days. In kind it is ADME, organism-based. The following applies: in vivo, po, 240 h.
For series [36], the system named is Rattus norvegicus. Description: Increase in liver weight in Wistar rat at 304 umol/kg/day administered through diet for 10 days. The format is ADME, organism-based. The following applies: in vivo, po, 240 h.
The test system of series [37] is Rattus norvegicus. The series can be described thus: Increase in liver weight in Wistar rat at 119 umol/kg/day administered through diet for 10 days. The format is ADME, organism-based. The following applies: in vivo, po, 240 h.
For series [38], the system named is Rattus norvegicus. Description: Inhibition of cholesterol biosynthesis in Ad Lib fed Wistar rat liver assessed as sodium [1-14C]acetate incorporation at 261 mg/kg/day administered through diet for 7 days measured 1 hr after labeled acetate challenge by liquid scintillation spectrometry (reference value: 12.7 +/- 2.6 x 10^-3 dpm). The format is functional.
Series [39] has as its system Rattus norvegicus. The series can be described thus: Inhibition of cholesterol biosynthesis in meal fed Wistar rat liver assessed as sodium [1-14C]acetate incorporation at 188 mg/kg/day administered through diet for 7 days measured 1 hr after labeled acetate challenge by liquid scintillation spectrometry (reference value: 41.3 +/- 3.2 x 10^-3 dpm). In kind it is functional.

The subject of series [40] is Rattus norvegicus. The series can be described thus: Inhibition of fatty acid biosynthesis in Ad Lib fed Wistar rat liver assessed as sodium [1-14C]acetate incorporation at 261 mg/kg/day administered through diet for 7 days measured 1 hr after labeled acetate challenge by liquid scintillation spectrometry (reference value: 27.2 +/- 4.8 x 10^-3 dpm). The format is functional.

Series [41] concerns Rattus norvegicus. Description: Inhibition of fatty acid biosynthesis in meal fed Wistar rat liver assessed as sodium [1-14C]acetate incorporation at 188 mg/kg/day administered through diet for 7 days measured 1 hr after labeled acetate challenge by liquid scintillation spectrometry (reference value: 182 +/- 22 x 10^-3 dpm). The format is functional.

The source made the active and inactive calls. No cut-off for these calls is given here.

A word on the inhibition in vivo: it is how much of the control response was suppressed. Regarding `CCCCCCCCCCCCCCOc1ccc(C(=O)O)o1` [TOFA], the inhibition in vivo at 154 µmol/kg was 12% in the series on Rattus norvegicus [1] and 27% in the series with Rattus norvegicus [5]. Also, the inhibition in vivo at 314 µmol/kg in the series on Rattus norvegicus [2] is 38%; with Rattus norvegicus [6] it was 61%. Also, the inhibition in vivo at 410 µmol/kg with Rattus norvegicus [3] came out at 40%; with Rattus norvegicus [7] it was 75%. In addition, the inhibition in vivo at 583 µmol/kg in the series on Rattus norvegicus [4] stood at 64%; with Rattus norvegicus [8], 92%. Besides, the Activity is 5% in the series on Rattus norvegicus [9]; 0% with Rattus norvegicus [10]; 12% in the series on Rattus norvegicus [11]; 0% with Rattus norvegicus [12]; 14900 dpm in the series with Rattus norvegicus [13]; 40800 dpm in the series with Rattus norvegicus [14]. The Activity stood at 1% with Rattus norvegicus [15]; 15% in the series on Rattus norvegicus [16]; 6% in the series on Rattus norvegicus [17]; 33% with Rattus norvegicus [18]; 22800 dpm in the series on Rattus norvegicus [19]; 60000 dpm with Rattus norvegicus [20]. Further, the inhibition entry in the series with Rattus norvegicus [21] and with Rattus norvegicus [22] was “inactive” each time. Moreover, the inhibition result in the series on Rattus norvegicus [23] was “Active”. The inhibition in vivo at 92 µmol/kg in the series on Rhesus monkey [24] is 10%. For the same compound, the inhibition in vivo at 308 µmol/kg in the series with Rhesus monkey [25] stood at 24%.
On to `CCOC(=O)C(C)(C)Oc1ccc(Cl)cc1` [CLOFIBRATE], for which the figures for the inhibition in vivo at 1693 µmol/kg in the series with Rattus norvegicus [26] and in the series on Rattus norvegicus [30] were 78% and 41%, respectively. For the same compound, the values for the inhibition in vivo at 766 µmol/kg in the series on Rattus norvegicus [27] and with Rattus norvegicus [31] were 66% and 36%, respectively. The inhibition in vivo at 304 µmol/kg in the series on Rattus norvegicus [28] came out at 48%; in the series with Rattus norvegicus [32] it was 18%. Moreover, the inhibition in vivo at 119 µmol/kg with Rattus norvegicus [29] was found to be 30%; in the series on Rattus norvegicus [33] it was 9%. Also, the Activity in the series on Rattus norvegicus [34] is 50%; with Rattus norvegicus [35] it was 22%; in the series with Rattus norvegicus [36], 2%; with Rattus norvegicus [37], 0%; with Rattus norvegicus [38], 4100 dpm; in the series with Rattus norvegicus [39], 43300 dpm. The Activity came to 50000 dpm in the series on Rattus norvegicus [40] and 205000 dpm with Rattus norvegicus [41].
